Experimental data published in ChEMBL document CHEMBL4229342, “Synthesis of novel proxyphylline derivatives with dual Anti-Candida albicans and anticancer activity” (Eur J Med Chem, 2018).

What was measured:
Format in all cases: functional
CCRF-CEM [1] = assay: Antiproliferative activity against human CCRF-CEM cells assessed as cell viability at 25 uM after 72 hrs by MTT assay; conditions: read-out: Activity
In short: (§1)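 MTT viability assay in CCRF-CEM and MCF-7 cells after 72 h exposure at 25, 50, 100 and 200 µM. Results are relative to control cells without inhibitor in 0.5% DMSO. Done in triplicate; values are means ± SD of three independent experiments.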

CCRF-CEM [2] = assay: Antiproliferative activity against human CCRF-CEM cells assessed as cell viability at 50 uM after 72 hrs by MTT assay; conditions: read-out: Activity; in short: as §1
CCRF-CEM [3] = assay: Antiproliferative activity against human CCRF-CEM cells assessed as cell viability at 100 uM after 72 hrs by MTT assay; conditions: read-out: Activity; in short: as §1
CCRF-CEM [4] = assay: Antiproliferative activity against human CCRF-CEM cells assessed as cell viability at 200 uM after 72 hrs by MTT assay; conditions: read-out: Activity; in short: as §1
MCF7 [5] = assay: Antiproliferative activity against human MCF7 cells assessed as cell viability at 25 uM after 72 hrs by MTT assay; conditions: MCF7, 72 h, read-out: Activity; in short: as §1
MCF7 [6] = assay: Antiproliferative activity against human MCF7 cells assessed as cell viability at 50 uM after 72 hrs by MTT assay; conditions: MCF7, 72 h, read-out: Activity; in short: as §1
MCF7 [7] = assay: Antiproliferative activity against human MCF7 cells assessed as cell viability at 100 uM after 72 hrs by MTT assay; conditions: MCF7, 72 h, read-out: Activity; in short: as §1
MCF7 [8] = assay: Antiproliferative activity against human MCF7 cells assessed as cell viability at 200 uM after 72 hrs by MTT assay; conditions: MCF7, 72 h, read-out: Activity; in short: as §1
Candida albicans [9] = assay: Growth inhibition of Candida albicans ATCC 90028 at 16 ug/ml incubated for 18 hrs at 35 degC by broth microdilution method relative to control; conditions: ATCC 90028, 18 h, read-out: GI
Candida albicans [10] = assay: Growth inhibition of Candida albicans ATCC 90028 at 16 ug/ml incubated for 48 hrs at 35 degC by broth microdilution method relative to control; conditions: ATCC 90028, 48 h, read-out: GI
Candida albicans [11] = assay: Growth inhibition of Candida albicans ATCC 90028 at 8 ug/ml incubated for 18 hrs at 35 degC by broth microdilution method relative to control; conditions: ATCC 90028, 18 h, read-out: GI
Candida albicans [12] = assay: Growth inhibition of Candida albicans ATCC 90028 at 8 ug/ml incubated for 48 hrs at 35 degC by broth microdilution method relative to control; conditions: ATCC 90028, 48 h, read-out: GI
Candida albicans [13] = assay: Growth inhibition of Candida albicans ATCC 90028 at 4 ug/ml incubated for 18 hrs at 35 degC by broth microdilution method relative to control; conditions: ATCC 90028, 18 h, read-out: GI
Candida albicans [14] = assay: Growth inhibition of Candida albicans ATCC 90028 at 8 ug/ml incubated for 4 hrs at 35 degC by broth microdilution method relative to control; conditions: ATCC 90028, 4 h, read-out: GI
Candida albicans [15] = assay: Growth inhibition of Candida albicans ATCC 90028 at 2 ug/ml incubated for 18 hrs at 35 degC by broth microdilution method relative to control; conditions: ATCC 90028, 18 h, read-out: GI
Candida albicans [16] = assay: Growth inhibition of Candida albicans ATCC 90028 at 2 ug/ml incubated for 4 hrs at 35 degC by broth microdilution method relative to control; conditions: ATCC 90028, 4 h, read-out: GI
Candida albicans [17] = assay: Growth inhibition of Candida albicans ATCC 90028 at 1 ug/ml incubated for 18 hrs at 35 degC by broth microdilution method relative to control; conditions: ATCC 90028, 18 h, read-out: GI
Candida albicans [18] = assay: Growth inhibition of Candida albicans ATCC 90028 at 1 ug/ml incubated for 4 hrs at 35 degC by broth microdilution method relative to control; conditions: ATCC 90028, 4 h, read-out: GI
Candida albicans [19] = assay: Growth inhibition of Candida albicans ATCC 90028 at 0.5 ug/ml incubated for 18 hrs at 35 degC by broth microdilution method relative to control; conditions: ATCC 90028, 18 h, read-out: GI
Candida albicans [20] = assay: Growth inhibition of Candida albicans ATCC 90028 at 0.5 ug/ml incubated for 4 hrs at 35 degC by broth microdilution method relative to control; conditions: ATCC 90028, 4 h, read-out: GI
Candida albicans [21] = assay: Growth inhibition of Candida albicans ATCC 90028 at 0.25 ug/ml incubated for 18 hrs at 35 degC by broth microdilution method relative to control; conditions: ATCC 90028, 18 h, read-out: GI
Candida albicans [22] = assay: Growth inhibition of Candida albicans ATCC 90028 at 0.25 ug/ml incubated for 4 hrs at 35 degC by broth microdilution method relative to control; conditions: ATCC 90028, 4 h, read-out: GI
Candida albicans [23] = assay: Growth inhibition of Candida albicans ATCC 90028 at 0.125 ug/ml incubated for 18 hrs at 35 degC by broth microdilution method relative to control; conditions: ATCC 90028, 18 h, read-out: GI
Candida albicans [24] = assay: Growth inhibition of Candida albicans ATCC 90028 at 0.125 ug/ml incubated for 4 hrs at 35 degC by broth microdilution method relative to control; conditions: ATCC 90028, 4 h, read-out: GI
Candida albicans [25] = assay: Growth inhibition of Candida albicans ATCC 90028 at 0.0625 ug/ml incubated for 18 hrs at 35 degC by broth microdilution method relative to control; conditions: ATCC 90028, 18 h, read-out: GI
Candida albicans [26] = assay: Growth inhibition of Candida albicans ATCC 90028 at 0.0625 ug/ml incubated for 4 hrs at 35 degC by broth microdilution method relative to control; conditions: ATCC 90028, 4 h, read-out: GI
Candida albicans [27] = assay: Growth inhibition of Candida albicans ATCC 90028 at 0.0313 ug/ml incubated for 18 hrs at 35 degC by broth microdilution method relative to control; conditions: ATCC 90028, 18 h, read-out: GI
Candida albicans [28] = assay: Growth inhibition of Candida albicans ATCC 90028 at 0.0313 ug/ml incubated for 4 hrs at 35 degC by broth microdilution method relative to control; conditions: ATCC 90028, 4 h, read-out: GI
Candida albicans [29] = assay: Fungicidal activity against Candida albicans ATCC 90028 assessed as log reduction in cell viability at 16 ug/ml after 48 hrs at 35 degC
In short: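 MFC assay on C. albicans ATCC 90028 following M27-A3, at the molar equivalent of 16 µg/mL. CFU of treated cells were compared with CFU of the untreated inoculum. Activity is given as lg R = lg CFU/mL control − lg CFU/mL treated, and lg R ≥3 was defined as fungicidal. Values are means of two independent experiments.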

| SMILES | viability at 25 µM (CCRF-CEM [1]) [%] | viability at 50 µM (CCRF-CEM [2]) [%] | viability at 100 µM (CCRF-CEM [3]) [%] | viability at 200 µM (CCRF-CEM [4]) [%] | viability at 25 µM (MCF7 [5]) [%] | viability at 50 µM (MCF7 [6]) [%] | viability at 100 µM (MCF7 [7]) [%] | viability at 200 µM (MCF7 [8]) [%] | inhibition of growth at 16 µg/mL (Candida albicans [9]) [%] | inhibition of growth at 16 µg/mL (Candida albicans [10]) [%] | inhibition of growth at 8 µg/mL (Candida albicans [11]) [%] | inhibition of growth at 8 µg/mL (Candida albicans [12]) [%] | inhibition of growth at 4 µg/mL (Candida albicans [13]) [%] | inhibition of growth at 8 µg/mL (Candida albicans [14]) [%] | inhibition of growth at 2 µg/mL (Candida albicans [15]) [%] | inhibition of growth at 2 µg/mL (Candida albicans [16]) [%] | inhibition of growth at 1 µg/mL (Candida albicans [17]) [%] | inhibition of growth at 1 µg/mL (Candida albicans [18]) [%] | inhibition of growth at 0.5 µg/mL (Candida albicans [19]) [%] | inhibition of growth at 0.5 µg/mL (Candida albicans [20]) [%] | also measured |
| --- | --- | --- | --- | --- | --- | --- | --- | --- | --- | --- | --- | --- | --- | --- | --- | --- | --- | --- | --- | --- | --- |
| CC(Cn1cnc2c1c(=O)n(C)c(=O)n2C)OC(=O)CC(=O)c1ccc(F)cc1 (stereo unspecified) | 83.5 | 51.1 | 43.8 | 20.1 | 88.5 | 77.9 | 83.8 | 76.8 | 100 | 99.7 | 99.8 | 99.3 | 100 | 99.4 | 100 | 99.3 | 100 | 100 | 99.7 | 99.3 | inhibition of growth at 0.25 µg/mL (Candida albicans [21]): 99.7%; inhibition of growth at 0.25 µg/mL (Candida albicans [22]): 99.3%; inhibition of growth at 0.125 µg/mL (Candida albicans [23]): 99.8%; inhibition of growth at 0.125 µg/mL (Candida albicans [24]): 99.5%; inhibition of growth at 0.0625 µg/mL (Candida albicans [25]): 99.9%; inhibition of growth at 0.0625 µg/mL (Candida albicans [26]): 99.3%; inhibition of growth at 0.0313 µg/mL (Candida albicans [27]): 99.7%; inhibition of growth at 0.0313 µg/mL (Candida albicans [28]): 98.9%; log(activity) (Candida albicans [29]): 0.9 |
| COC(C(=O)OC(C)Cn1cnc2c1c(=O)n(C)c(=O)n2C)c1cccc2ccccc12 (stereo unspecified) | 96.6 | 87.9 | 51.4 | 34.6 | 92.6 | 87.7 | 83.3 | 76.9 | 99.8 | 99.4 | 100 | 99.6 | 99.5 | 99 | 99.9 | 99.3 | 100 | 99.3 | 100 | 99.1 | inhibition of growth at 0.25 µg/mL (Candida albicans [21]): 99.9%; inhibition of growth at 0.25 µg/mL (Candida albicans [22]): 98.9%; inhibition of growth at 0.125 µg/mL (Candida albicans [23]): 100%; inhibition of growth at 0.125 µg/mL (Candida albicans [24]): 100%; inhibition of growth at 0.0625 µg/mL (Candida albicans [25]): 100%; inhibition of growth at 0.0625 µg/mL (Candida albicans [26]): 100%; inhibition of growth at 0.0313 µg/mL (Candida albicans [27]): 100%; inhibition of growth at 0.0313 µg/mL (Candida albicans [28]): 99.5%; log(activity) (Candida albicans [29]): 0.5 |
| COC(C(=O)OC(C)Cn1cnc2c1c(=O)n(C)c(=O)n2C)c1ccc(C(C)(C)C)cc1 (stereo unspecified) | 75.8 | 55.3 | 28.6 | 0 | 82.2 | 79.5 | 63.5 | 35 | 99.8 | 99.2 | 100 | 99.7 | 99.9 | 99.5 | 99.9 | 99.2 | 99.8 | 99.4 | 99.7 | 98.9 | inhibition of growth at 0.25 µg/mL (Candida albicans [21]): 100%; inhibition of growth at 0.25 µg/mL (Candida albicans [22]): 99.3%; inhibition of growth at 0.125 µg/mL (Candida albicans [23]): 100%; inhibition of growth at 0.125 µg/mL (Candida albicans [24]): 99.2%; inhibition of growth at 0.0625 µg/mL (Candida albicans [25]): 99.9%; inhibition of growth at 0.0625 µg/mL (Candida albicans [26]): 99%; inhibition of growth at 0.0313 µg/mL (Candida albicans [27]): 99.8%; inhibition of growth at 0.0313 µg/mL (Candida albicans [28]): 99.4%; log(activity) (Candida albicans [29]): 0.2 |
| CC(Cn1cnc2c1c(=O)n(C)c(=O)n2C)OCc1cn(-c2cccc3ccccc23)nn1 (stereo unspecified) | 90 | 67.7 | 34.2 | 4.1 | 93.5 | 91.9 | 93.3 | 77 | 99.6 | 99.1 | 99.9 | 99.6 | 99.8 | 99.6 | 99.8 | 99.2 | 99.7 | 99.5 | 99.7 | 99.3 | inhibition of growth at 0.25 µg/mL (Candida albicans [21]): 99.8%; inhibition of growth at 0.25 µg/mL (Candida albicans [22]): 99.5%; inhibition of growth at 0.125 µg/mL (Candida albicans [23]): 100%; inhibition of growth at 0.125 µg/mL (Candida albicans [24]): 99.7%; inhibition of growth at 0.0625 µg/mL (Candida albicans [25]): 100%; inhibition of growth at 0.0625 µg/mL (Candida albicans [26]): 99.8%; inhibition of growth at 0.0313 µg/mL (Candida albicans [27]): 99.9%; inhibition of growth at 0.0313 µg/mL (Candida albicans [28]): 99.1%; log(activity) (Candida albicans [29]): 0.5 |
